Experimental data taken from PubChem BioAssay AID624006 (Broad Institute, 2012).
Where “and” joins values, the source holds several entries; their conditions need not be identical. Identical values can stand only once.

System: Candida albicans CaCi-2 growth, Alamar Blue fluorescence, 48 h
Assay: C. albicans growth inhibitors tested alone, no partner drug – CaCi-2 strain, Alamar Blue, dry powder, set 4, dose response (AID 624006)
Method in brief: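 Test system: fluconazole-resistant C. albicans CaCi-2; quantity: fungal inoculum at starting absorbance 0.00015 (600 nm); detection: Alamar Blue fluorescence; controls: amphotericin 10 µM final as positive control; medium: RPMI 1640 with MOPS buffer, uridine and glucose; schedule: 48 h at 37 °C, 2 h dye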

## CCOC(=O)N1C(=O)C2(CCCCC2)N(c2ccc(F)cc2)C1=S
  AC50: 39.9 nM

## CCOC(=O)N1C(=O)C2(CCCCC2)N(c2ccc(C)cc2)C1=S
  AC50: 223 nM and 253 nM

## CCOC(=O)N1C(=O)C2(CCCCC2)N(c2ccc(Cl)cc2)C1=S
  AC50: 65.7 nM

## CCOC(=O)N1C(=O)C2(CCCCC2)N(c2ccccc2)C1=S
  AC50: 202 nM

## CC1/C=C/C=C\C=C\C=C\C=C\C=C\C=C\C(O[C@H]2OC(C)C(O)C(N)C2O)CC2OC(O)(CC(O)CC(O)C(O)CCC(O)CC(O)CC(=O)OC(C)C(C)C1O)CC(O)C2C(=O)O (some centres not stated)
  AC50: 64.5 nM

## CCOC(=O)N1C(=O)C2(CCCCC2)N(c2cccc(C)c2)C1=S
  AC50: 194 nM

## CCOC(=O)N1C(=O)C2(CCCCC2)N(c2ccc(C#N)cc2)C1=S
  AC50: 88.9 nM
